This is a sample that favours compounds with a hit; in the whole collection about 3.1% have one here.
rRNA inh HTS = selective bacterial rRNA inhibition in E. coli; E. coli WT GFP vs humanized-ribosome RFP mutants, fluorescence, 24 h; stronger effect = lower value; DMSO median 0, no signal -100; GFP signal change (wild-type ribosome), % (no concentration beside the values); 1.6% of 350,000 active; AID 720706;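 active means significant combined selectivity score with lowered wild-type GFP, culture density cut under 30%, mutant RFP and density less affected; inactive means any of these conditions unmet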
miR-122 sensor = miR-122 inhibition in Huh7 cells. Huh7 miR-122 Renilla luciferase sensor, 48 h; neutral wells = 0, positive control = 100. activation (reporter increase), % at 12.5 µM. 0.3% of 340,000 active. AID 602342;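 active means mean replicate activation score at least 90 and every replicate individually at or above 90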;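 further: higher luciferase means less miR-122 activity so hits act as miR-122 inhibitors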
Env fusion inh = blocks HIV Env-driven cell-cell fusion; inhibition, % at 12.3 µM; 1.1% of 360,000 active; HeLa-JRFL Env/CEM21 cell fusion, luciferase; AID 651610;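 active means mean replicate inhibition score of at least 50 and every replicate individually at or above 50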
CFTR F508del cor = CFTR F508del correction in bronchial cells; CFBE cells, YFP halide quenching; stimulated with forskolin plus potentiator P3; % fluorescence drop versus neutral controls; activity (quench increase), % at 7.58 µM; 0.36% of 350,000 active;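 active means mean added fluorescence quench of at least 8% versus neutral control, with both replicates also reaching 8%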;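 further: cells transiently co-express mutant CFTR-F508del with the halide-sensitive YFP; corrector assay measuring rescue of mutant channel to the surface after 24 h compound exposure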
GSIS activator = GLuc luminescence reporter in INS-1E cells, primary screen for activators of glucose-dependent secretion of insulin; INS-1E GLuc reporter insulin secretion, 2-3 h; AID 743287; activation, % at 16.6 µM; 0.61% of 370,000 active;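 active means lowest replicate activation of at least 40%, so every replicate reaches that level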
Cneo AK release = causes C. neoformans cell lysis. adenylate kinase release luminescence, 4 h; normalised: neutral wells 0, clomiphene wells 100. lysis activity, % at 15 µM. 0.2% of 360,000 active. AID 651654;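 active means mean lysis activity across replicates of at least 80%, whatever share of replicates individually reach that level; inactive means mean lysis activity below 80%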
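Assay system: C. neoformans cells. Amount: yeast cell density of 5 × 10^6 cells/mL. Technique: AK luminescence. Buffer or medium: YPD. Times: static 4 h at 37 °C with compound, 1 h detection. Dosing: single-point compound dose. Read-out: lysis from increased AK signal.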
A number is an active result; 0 = inactive; ? = inconclusive; - = not tested or not shown; ! = not confirmed by another sample; [ ] = dose if it differs, or a comment.

SMILES	rRNA inh HTS	miR-122 sensor	Env fusion inh	CFTR F508del cor	GSIS activator	Cneo AK release
COc1ccc(-c2coc3c(C(=O)NCCc4ccccc4)cccc23)c(C)c1	0	0	55	0	-	0
COc1ccc(S(=O)(=O)NCCc2cn3cccc(C)c3n2)cc1OC	0	-	0	0	0	0
CCOC(=O)c1c(N)sc(C(=O)Nc2ccccc2F)c1C	-26.5	0	0	0	0	0
Cc1c(C(=O)OCC(=O)Nc2ccc(S(N)(=O)=O)cc2)oc2c1ccc1ccccc12	0	0	0	0	0	-
Cc1cc(C(=O)NCCC2=CCCCC2)ccc1[N+](=O)[O-]	-35	0	0	-	0	0
COc1ccc(S(=O)(=O)NC2CCCCC2)c(C)c1C	-	111	-	-	0	0
Cc1onc(-c2ccccc2)c1C(=O)NC(=S)NNC(=O)c1ccncc1	-36	0	-	0	0	0
Cc1ccc(S(=O)(=O)N(C)C[C@@H]2Oc3ccc(NS(=O)(=O)c4ccccc4)cc3CC(=O)N([C@H](C)CO)C[C@H]2C)cc1	0	0	0	0	0	0
C=CCn1c(CCn2c3ccccc3c3ccccc32)n[nH]c1=S	-27	0	0	-	0	0
CC(NC(=S)Nc1ccc([N+](=O)[O-])cc1)c1ccncc1 (centres undefined)	-27	-	0	0	0	-
O=C(CCCN1C(=O)/C(=C/c2ccc3c(c2)OCO3)SC1=S)Nc1ccc(C(=O)O)cc1	-	0	?	0	-	0
CC1(C(=O)NS(=O)(=O)c2cccc(F)c2)CCN1C(=O)c1ccccc1CCc1ccccc1 (centres undefined)	0	0	0	0	0	0
CCOC(=O)NNC(=O)CCn1c2c(c3ccccc31)CCCC2	-17	-	0	0	0	-
S=C(NCCc1ccccn1)Nc1cc(Cl)cc(Cl)c1	-32	-	0	0	0	-
O=[N+]([O-])c1ccc(NN=C(C2CC2)C2CC2)c([N+](=O)[O-])c1	-21	0	-	0	-	0
CN1CCN(C(=O)C[C@@H]2CC[C@H]3[C@@H](COC[C@H](O)CN3C(=O)Nc3ccc(Cl)cc3)O2)CC1	-34	0	-	0	0	0
COc1ccc(S(=O)(=O)N2CCc3ccccc3C2)cc1OC	0	0	-	0	62.8	0
COc1ccc(NC(=O)Nc2cccc3c2O[C@@H](CN(C)Cc2ccc(C(F)(F)F)cc2)[C@@H](C)CN([C@@H](C)CO)C3=O)cc1	0	0	0	0	0	0
O=S(=O)(NCCc1csc(-c2cccnc2)n1)c1ccc(Cl)s1	0	0	122	0	-	0
Cc1ccc(NS(=O)(=O)c2cccc(C(=O)N/N=C/c3c(C)nn(-c4ccccc4)c3N3CCCC3)c2)c(C)c1	-	-	0	-	0	-
O=C(c1ccc(Cl)s1)N1CCN(c2nc3ccccc3s2)CC1	0	0	77	0	0	0
CCCNC(=O)N1C[C@@H](C)[C@@H](OC)CN(C)C(=O)c2cc(NS(=O)(=O)CC(F)(F)F)ccc2OC[C@H]1C	0	-	-	0	0	0
O=C(Nc1cccc(S(=O)(=O)N2CCCCC2)c1)c1ccc(OCC2CCCO2)cc1 (centres undefined)	0	0	0	0	0	0
CCOC(=O)c1cccc(NC(=O)Nc2ccc(OCC)cc2)c1	0	-	0	0	0	-
COC(=O)/C(=C/Nc1cccc2ccccc12)[N+](=O)[O-]	-21	-	-	0	0	-
SMILES	rRNA inh HTS	miR-122 sensor	Env fusion inh	CFTR F508del cor	GSIS activator	Cneo AK release
COc1ccc(CNCCNC(=O)c2nonc2N)cc1OC	0	0	0	-	0	0
COc1ccc(-c2n(CC(=O)OC3CC(C)CCC3C(C)C)c3ccccc3[n+]2C)cc1 (centres undefined)	0	-	0	0	0	-
O=C1/C(=C/c2ccncc2)CCC/C1=C\c1ccncc1	0	0	89	0	0	0
C[C@@H]1CCCCO[C@H](CN(C)Cc2ccc(C(F)(F)F)cc2)[C@H](C)CN([C@H](C)CO)C(=O)c2cc(NC(=O)c3ccccc3)ccc2O1	0	0	90[16.7 µM]	0	0	0
CCOC(=O)C1=C(C)NC2=C(C(=O)CCC2)C1c1cn(Cc2ccc(Cl)cc2Cl)nc1-c1ccccc1 (centres undefined)	-	0	121	-	-	0
CC(C)NC(=O)N(C)C[C@H]1OCCCC[C@@H](C)Oc2ccc(N(C)C)cc2C(=O)N([C@@H](C)CO)C[C@@H]1C	0	0	0	0	0	0
N#C/C(=C/c1ccc(OCc2ccc(C(=O)O)cc2)c(Br)c1)c1cccc(F)c1	-27	0	0	0	0	-
Oc1ccc(NC(=S)N=Nc2c(O)[nH]c3ccc(Br)cc23)cc1	-23	0	0	0	0	0
COc1cccc(CN2CC(C(=O)N(C)Cc3[nH]c4ccccc4c3C)CCC2=O)c1 (centres undefined)	0	0	0	0	0	0
CC(=O)CSc1ccc(-c2nc3cc(C)c(C)cc3[nH]2)cn1	0	-	0	0	0	-
O=C(O)c1ccc(Cl)c(NCc2ccncc2)c1	0	0	0	0	0	0
Cn1c(N2CCN(C(c3ccccc3)c3ccccc3)CC2)nc2ccccc21	-26	0	0	0	0	0
COc1ccc(C(=O)OCC(=O)NC(=O)NC2CCCC2)cc1OC	0	0	0	0	56	0
CCNc1nc(NC(N)=S)nc(NC(C)(C)C)n1	0	-	0	0	69.6	-
CC(C)NC(=O)N1[C@@H]2CN(C)C[C@H]1C2c1ccc(Br)cc1 (some centres undefined)	0	-	-	-	0	-
CCC(=O)N1C[C@@H]2[C@H](c3ccccc31)[C@@H](CO)N2C(=O)Nc1ccccc1	0	0	-	0	0	0
Cc1cccc(C)c1OCC(=O)OCC(=O)Nc1ccc(Cl)cn1	0	0	0	23	0	0
CO[C@@H]1CN(C)C(=O)c2cc(NS(=O)(=O)c3cn(C)cn3)ccc2OC[C@H](C)N(C)C[C@H]1C	0	0	0	0	0	-
Cc1cc(NC(=O)c2cc(-c3cccc(Cl)c3)on2)no1	-	-	0	-	124.8	0
CCC(=O)N1[C@@H]2Cn3c(ccc(-c4ccc(F)cc4)c3=O)[C@H]1[C@@H](C(=O)N(C)C)[C@@H]2CO	0	0	-	0	0	0
Cc1ccc(S(=O)(=O)N2C[C@H]3C(=O)C[C@@H]4C(=O)N(c5ccccc5)C(=O)[C@@H]4[C@@H]3C[C@@H]2c2ccccc2)cc1	0	0	0	0	0	0
Cc1cccc(NC(=O)CSc2ccc(-c3ccc4c(c3)OCO4)nn2)c1C	-	0	-	-	94	0
c1ccc(Nc2ccc(NCCc3c[nH]c4ccccc34)cc2)cc1	-24	-	0	0	-	-
Cc1cccc(S(=O)(=O)N2C[C@@H](O)COC[C@@H]3O[C@H](CC(=O)N4CCN(C)CC4)CC[C@H]32)c1	0	0	-	0	0	0
CCOC(=O)Cn1c(S(=O)(=O)Cc2ccc(Cl)cc2)nc(-c2ccccc2)c1-c1ccccc1	-	0	113.9	-	-	0
COc1ccc(NC(=O)N(C)C[C@@H]2Oc3ccc(N(C)C)cc3C(=O)N([C@@H](C)CO)C[C@@H]2C)cc1	0	0	0	0	0	0

Source: PubChem (Broad Institute)
